Laboratory results: ChEMBL document CHEMBL1795201, “Substituted N-aryl-6-pyrimidinones: a new class of potent, selective, and orally active p38 MAP kinase inhibitors” (Bioorg Med Chem Lett, 2011)
Converted amounts (≈) assume the structure as drawn.

Tests used:
[1] = Metabolic stability in human liver microsomes at 2 uM after 45 mins by LC-MS analysis in presence of NADPH; format: ADME, Microsome; conditions: read-out: Stability
Method in brief: (§1)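 Test compound at 2 μM incubated with liver microsomes (human or rat), NADPH and buffer at 37 °C for 45 min; samples processed by precipitation, then LC-MS measured percent parent compound remaining.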

[2] = Metabolic stability in rat liver microsomes at 2 uM after 45 mins by LC-MS analysis in presence of NADPH; format: ADME, Microsome; conditions: read-out: Stability; method in brief: as §1
[3] = Aqueous solubility of the compound in amorphous form at pH 6.5; format: physicochemical
Method in brief: (§2)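 Aqueous solubility measured at pH 6.5, expressed in µg/mL.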

[4] = Clearance in rat at 0.2 mg/kg, iv; format: ADME, organism-based; parameters: dose 0.2 mg/kg, route intravenous; conditions: in vivo
[5] = Volume of distribution at steady state in rat at 0.2 mg/kg, iv; format: ADME, organism-based; parameters: dose 0.2 mg/kg, route intravenous; conditions: in vivo, read-out: Vdss
[6] = Half life in rat at 0.2 mg/kg, iv; format: ADME, organism-based; parameters: dose 0.2 mg/kg, route intravenous; conditions: in vivo
[7] = Oral bioavailability in rat at 0.2 mg/kg; format: ADME, organism-based; conditions: in vivo
[8] = Lipophilicity, log P of the compound; format: physicochemical; conditions: octanol/water
[9] = Clearance in dog at 1 mg/kg, iv; format: ADME, organism-based, Canis lupus familiaris; parameters: dose 1 mg/kg, route intravenous; conditions: in vivo
[10] = Volume of distribution at steady state in dog at 1 mg/kg, iv; format: ADME, organism-based, Canis lupus familiaris; parameters: dose 1 mg/kg, route intravenous; conditions: in vivo, read-out: Vdss
[11] = Half life in dog at 1 mg/kg, iv; format: ADME, organism-based, Canis lupus familiaris; parameters: dose 1 mg/kg, route intravenous; conditions: in vivo
[12] = Oral bioavailability in dog at 1 mg/kg; format: ADME, organism-based, Canis lupus familiaris; conditions: in vivo
[13] = Aqueous solubility of the compound in crystalline form at pH 6.5; format: physicochemical; conditions: aqueous medium; method in brief: as §2
[14] = Apparent permeability in human Caco2 cells; format: ADME, cell-based; conditions: Caco-2
[15] = Oral bioavailability in rat at 5 mg/kg administered as suspension; format: ADME, organism-based; conditions: in vivo
Method in brief: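 Rats dosed orally at 5 mpk with compound given as a suspension; bioavailability reported as oral BA (suspension).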

[16] = aqueous medium, read-out: solubility

SMILES	remaining at 0.75 h, 2 µM [1] [%]	remaining at 0.75 h, 2 µM [2] [%]	solubility [3, 16] [µg/mL]	further results
Cc1ccc(C(=O)NCCO)cc1-n1cnc(OCc2ccc(F)cc2F)c(Cl)c1=O	99	97	51 (≈ 113 µM)	clearance [4]: 3.19 mL/min/kg; Vd [5]: 1.32 L/kg; half-life [6]: 6.5 h; bioavailability [7]: 99%; logP [8]: 1.65; clearance [9]: 1.59 mL/min/kg; Vd [10]: 0.986 L/kg; half-life [11]: 8.7 h; bioavailability [12]: 67%; solubility [13]: 23 µg/mL (≈ 51.1 µM); Papp [14]: 7.99 ×10⁻⁶ cm/s; bioavailability [15]: 99%
Cc1ccc(C(=O)NCC(N)=O)cc1-n1cnc(OCc2ccc(F)cc2F)c(Cl)c1=O	100	100	14 (≈ 30.2 µM)	–
Cc1ccc(C(=O)N[C@H](C)C(N)=O)cc1-n1cnc(OCc2ccc(F)cc2F)c(Cl)c1=O	77	72	147 (≈ 308 µM)	–
Cc1ccc(C(=O)NCCO)cc1-n1cnc(OCc2ccc(F)cc2F)c(C)c1=O	84	99	28 (≈ 65.2 µM)	–
CCc1c(OCc2ccc(F)cc2F)ncn(-c2cc(C(=O)NCCO)ccc2C)c1=O	76	92	20 (≈ 45.1 µM)	–
Cc1ccc(C(=O)NCCO)cc1-n1cnc(OCc2ccc(F)cc2F)c(Br)c1=O	–	–	–	solubility ([3]; buffer): Insoluble
CNC(=O)c1ccc(C)c(-n2c(C)cc(OCc3ccc(F)cc3F)c(Br)c2=O)c1 [PH-797804]	–	–	–	logP [8]: 3.35; solubility [13]: 10 µg/mL (≈ 21 µM); Papp [14]: 15.9 ×10⁻⁶ cm/s; bioavailability [15]: 9.3%

Further lines, with some results ahead:

remaining at 0.75 h, 2 µM [1] [%]	remaining at 0.75 h, 2 µM [2] [%]	solubility [3, 16] [µg/mL]	SMILES	further results
97	100	163 (≈ 340 µM)	Cc1ccc(C(=O)NC[C@@H](O)CO)cc1-n1cnc(OCc2ccc(F)cc2F)c(Cl)c1=O	–
96	85	94 (≈ 197 µM)	Cc1ccc(C(=O)NC[C@H](C)CO)cc1-n1cnc(OCc2ccc(F)cc2F)c(Cl)c1=O	–
